Reference: article PMC8281356 (Chemical biology & drug design, 2021)

How the values were obtained:
[1] = molecular target: T1, ovine COX-1 (Ovis aries, UniProt P05979); test: COX fluorescent inhibitor screening kit; assay type: biochemical
T1 sequence (P05979 25-600): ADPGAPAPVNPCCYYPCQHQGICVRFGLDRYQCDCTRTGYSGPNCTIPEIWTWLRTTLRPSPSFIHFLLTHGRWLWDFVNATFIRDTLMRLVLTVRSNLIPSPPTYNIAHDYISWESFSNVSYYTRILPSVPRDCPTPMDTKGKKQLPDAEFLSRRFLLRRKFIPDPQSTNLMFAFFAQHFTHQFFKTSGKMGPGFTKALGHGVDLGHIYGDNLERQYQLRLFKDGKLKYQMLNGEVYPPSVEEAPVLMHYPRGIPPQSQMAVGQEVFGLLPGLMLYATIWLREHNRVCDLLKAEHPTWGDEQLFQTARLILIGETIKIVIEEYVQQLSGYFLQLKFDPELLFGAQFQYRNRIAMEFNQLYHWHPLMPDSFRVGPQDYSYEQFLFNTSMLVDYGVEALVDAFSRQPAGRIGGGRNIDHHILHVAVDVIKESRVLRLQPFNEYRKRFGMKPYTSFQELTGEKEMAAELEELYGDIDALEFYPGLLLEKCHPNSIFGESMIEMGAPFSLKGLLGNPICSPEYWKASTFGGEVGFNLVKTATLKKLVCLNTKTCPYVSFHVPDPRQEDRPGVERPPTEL
Procedure, shortened: (§1)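 Ovine COX-1 or human recombinant COX-2 with heme and ADHP in 100 mM Tris-HCl, pH 8.0. Test compound from 10 mM DMSO stock, final 2.5–100 μM. Arachidonic acid starts the reaction, 2 min at room temperature. Resorufin read at ex 535/em 590 nm. Percent inhibition vs no-inhibitor control; IC50 from concentration–inhibition curve, triplicate determinations.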

[2] = molecular target: T2, human recombinant COX-2 (Homo sapiens, UniProt P35354); test: COX fluorescent inhibitor screening kit; assay type: biochemical
T2 sequence (P35354 18-604): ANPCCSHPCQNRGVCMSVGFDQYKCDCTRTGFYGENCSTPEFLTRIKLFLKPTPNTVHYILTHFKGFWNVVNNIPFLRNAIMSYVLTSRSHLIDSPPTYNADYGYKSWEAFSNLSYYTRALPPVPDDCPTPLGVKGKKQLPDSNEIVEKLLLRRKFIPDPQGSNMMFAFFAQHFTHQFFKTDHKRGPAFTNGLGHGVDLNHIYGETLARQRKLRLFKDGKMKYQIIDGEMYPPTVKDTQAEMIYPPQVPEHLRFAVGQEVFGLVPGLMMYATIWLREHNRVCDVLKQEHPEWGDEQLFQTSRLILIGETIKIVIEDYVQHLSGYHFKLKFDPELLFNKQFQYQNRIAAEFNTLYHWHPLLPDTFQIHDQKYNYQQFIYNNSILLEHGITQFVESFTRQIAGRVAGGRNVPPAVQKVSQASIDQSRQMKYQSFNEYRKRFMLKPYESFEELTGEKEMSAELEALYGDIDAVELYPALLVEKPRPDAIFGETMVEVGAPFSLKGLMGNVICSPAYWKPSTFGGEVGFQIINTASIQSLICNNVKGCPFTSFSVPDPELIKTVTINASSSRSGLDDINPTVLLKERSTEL
Procedure, shortened: as §1

IC50 [1] [µM] | IC50 [2] [µM] | Structure (SMILES)
< 2.5 | > 100 | CC(=O)OC[C@H]1O[C@@H](OC(C)=O)[C@H](NC(=O)c2ccccc2Nc2cccc(C)c2C)[C@@H](OC(C)=O)[C@@H]1OC(C)=O [compound 5, 1,3,4,6-Tetra-O-acetyl-2-deoxy-2-(2-((2,3-dimethylphenyl)amino)benzamido)-β-D-glucopyranose]
25.5 | < 2.5 | CC(=O)OC[C@H]1O[C@@H](OC(C)=O)[C@H](NC(=O)Cc2ccccc2Nc2c(Cl)cccc2Cl)[C@@H](OC(C)=O)[C@@H]1OC(C)=O [compound 3]
24.9 | 33.6 | COc1ccc2c(c1)c(CC(=O)N[C@H]1[C@H](OC(C)=O)O[C@H](COC(C)=O)[C@@H](OC(C)=O)[C@@H]1OC(C)=O)c(C)n2C(=O)c1ccc(Cl)cc1 [compound 4]
